Measured values taken from the EternaBench riboswitch data.

Test system: MS2 coat protein
Experiment: apparent Kd, MS2 coat protein; higher = weaker binding; RNA-MaP array; theophylline 2 mM where present
Method in brief: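 Two titrations, one without ligand and one with constant ligand, were run with SNAP-549-labelled MS2 coat protein from 0.7 or 1.5 nM, doubling to 3 µM. The targets were designs transcribed by stalled E. coli RNA polymerase on Illumina sequencing-chip clusters, in 100 mM Tris-HCl pH 7.5, 80 mM KCl, 4 mM MgCl2, BSA, DTT, yeast tRNA and Tween-20. The apparent Kd is the median of filtered per-cluster binding-curve fits, with green signal normalised to red-channel RNA signal and control-cluster median Fmax.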

[1] = designed as: ON switch for theophylline, no ligand
[2] = ligand present: theophylline, designed as: ON switch for theophylline
[3] = designed as: OFF switch for theophylline, no ligand
[4] = ligand present: theophylline, designed as: OFF switch for theophylline

Sequence	apparent Kd [1]	apparent Kd [2]	apparent Kd [3]	apparent Kd [4]
AAUGAACAUGAGGAUCACCCAUGUCGUGAUACCAGCCGUAAGAGUGGCCCUUGGCAGCGCCAUGAGGACAACAACAUACAUGAGG	24.3 nM	27 nM	–	–
ACGACGCAUAGUGAUACCAGUAGAACAUGAGGAUCACCCAUGUCAGAUAUGUUCUAAUACUGCCCUUGGCAGCACUAUGCGUCAG	260 nM	134 nM	–	–
UAUACAUGAGGAUCACCCAUGUGCCAUGAUACCAGACAUGAAAAUGUCCCUUGGCAGCAUGGUGAUUGUAUAGCGGGAAACCCGA	160 nM	196 nM	–	–
UUCUACAUGAGGAUCACCCAUGUAAACGAUACCAGACGAGUAUUAGUCCCUUGGCAGCGUAGAGUGUCGUUUAUAGUAGGAUACC	22.7 nM	–	–	–
ACAUGAGGAUCACCCAUGUUCCUCGCCGAUACCAGUGAAGAAGAACGCCCUUGGCAGCGGAAAGAAUAUAUUGGAGAUGAUAUAU	–	–	219 nM	316 nM
AACAUGAGGAUCACCCAUGUAAUAUGGGAUACCAGAGACGAAAGUCUCCCUUGGCAGCCCAAGCUGCUCCAUACGAAAGUAUGGU	65.2 nM	18 nM	–	–
ACAUGAGGAUCACCCAUGUCACGGCACGAUACCAGCUGAUCCGGUGGCCCUUGGCAGCGUCACGUUUGGUCCCGCGGAUGACACG	64.3 nM	60.4 nM	–	–
UCUUACUUGGUAGAUACCAGCGUGUUAUCUUUCUUUUGACAUGAGGAUCACCCAUGUAUAUGCCCUUGGCAGCUGCGUAGUGUGU	33.7 nM	32.5 nM	–	–
GCAAUACAUGAGGAUCACCCAUGUGCAGAUACCAGAGGUGUAUGCCUCCCUUGGCAGCUGCGACGCUCUGGCAUCUUGUGGGAUG	51.8 nM	48.8 nM	–	–
UCUGGGUCCGCAAGGACCUGGAGUUGCGAUACCAGCACGGUAACGUGCCCUUGGCAGCGCACAUGAGGAUCACCCAUGUGGUGUU	–	–	261 nM	436 nM
AAACAUUGCUCAGAUACCAGACAUGAGGAUCACCCAUGUACCAAGGUAACCGAAAGGCAUGUCCCUUGGCAGCUGAGCAAUGAAA	–	–	13.7 nM	240 nM
UGACAUUGCUCAGAUACCAGACAUGAGGAUCACCCAUGUACCAAGAAAGUACAAUAAAAUGUCCCUUGGCAGCUGAGCAAUGUCU	–	–	66.8 nM	487 nM
CGCAACCCUAAGGGAUUGUGGUUAUUAGAUACCAGUAUGAUGCAAUACCCUUGGCAGCUAAUACAUGAGGAUCACCCAUGUUGCG	–	–	–	59.5 nM
UAAUAAAUAAGUGAUACCAGCGAGAAAACAUGAGGAUCACCCAUGUUCGCCCAUGUUAAGCGCCCUUGGCAGCACAAAUAUAAAA	–	–	26.1 nM	84.9 nM
ACGACGCAUACAGAUACCAGUAGAACAUGAGGAUCACCCAUGUCUGAGGCGCUCCGCCACUGCCCUUGGCAGCUGUAUGCGUCAG	9.7 nM	14.2 nM	–	–
AAACGUUGCUCAGAUACCAGACAUGAGGAUCACCCAUGUACCAAGGUAAAGAAAUAACGUGUCCCUUGGCAGCUGAGCAACGAAA	–	–	11 nM	113 nM
AUCGUACCUAAUGAUACCAGCAAGUGAUCAUAACAUGAGGAUCACCCAUGUAAUCAGUGAUGCCCUUGGCAGCAUAAUCGAUACA	146 nM	88 nM	–	–
GGCGGACUUAUAGAUACCAGCACAUGAGGAUCACCCAUGUAUGGUCGCACCUCAGUCCUGUGCCCUUGGCAGCUAUAAUAGAUUU	–	–	19.7 nM	115 nM
GAGCUGAUGUAGAGCGAAUAUUCGAGAGAUACCAGUACAGAAAUGUACCCUUGGCAGCUCAACUUUACAUGAGGAUCACCCAUGU	–	–	13.7 nM	25 nM
GACAUGAGGAUCACCCAUGUAUUGGGUGAUACCAGCCUGAAUCAUGGCCCUUGGCAGCACCGCGCUAACUUUAUGUUUGCGAACC	49.7 nM	160 nM	–	–
UGUAACAUGAGGAUCACCCAUGUGAGUGAUACCAGAUUAGUAGUAGUCCCUUGGCAGCACAUUGGGCGAGUGUAUAGUCUAUGCG	171 nM	118 nM	–	–
ACGUCCGGAUUGAUCGUGGGCAUGGUCGAUACCAGUAUUUUAAUCUACCCUUGGCAGCGACAUGAGGAUCACCCAUGUGCGAUGA	–	–	16.9 nM	42.6 nM
UCGUGUAUAUCGGAUACCAGUGAAAUCGAUACAUGAGGAUCACCCAUGUGAGUUGAUGUACACCCUUGGCAGCUGUAUAUAUCUA	16.2 nM	12.4 nM	–	–
UUGGUACGACAGCUCAUAUAAGCAUGUGAUACCAGACUGGAAACAGUCCCUUGGCAGCACUUUACAUGAGGAUCACCCAUGUCGG	–	–	221 nM	191 nM

Sequence	apparent Kd [1]	apparent Kd [2]	apparent Kd [3]	apparent Kd [4]
AGCCCAUUACAUGAGGAUCACCCAUGUGAUACCAGUCAGGAAACUGACCCUUGGCAGCGCAUGAGGAUCACCCAUGCGCUGGGCA	–	–	12 nM	11.4 nM
GUGGAGACAUGAGAUACCAGUCUCUUUAACAUGAGGAUCACCCAUGUAAUGCUCCUCGGAGACCCUUGGCAGCUCAGUAUGAUGA	–	–	39.9 nM	157 nM
AGACAUGUAGGAUAAUUGACUAUUACAGAUACCAGACUGUCUAAUGUCCCUUGGCAGCUGCAUUACAUGAGGAUCACCCAUGUUA	–	–	22.6 nM	20.2 nM
GGUGGCUGGAUCGAUACCAGCCACCACCGAUAGACCACAUGAGGAUCACCCAUGUUGGGUGGCCCUUGGCAGCGGUCCGGCUGCC	278 nM	1290 nM	–	–
AAACGUUGCUCAGAUACCAGACAUGAGGAUCACCCAUGUACCAAGGUACCCGAAAGGAAUGUCCCUUGGCAGCUGAGCAACGAAA	–	–	9.57 nM	21.6 nM
CAGCCUGGUUGGUAAAUCCCUCAUCGUGAUACCAGUCGAGUGAUCGACCCUUGGCAGCACAUGAGGAUCACCCAUGUGCUCGUAU	–	–	25.1 nM	23.1 nM
AUACCUAGUGAGUCGUGUUUCUUUUCAGAUACCAGACUUUUCGUUGUCCCUUGGCAGCUGUUUUACAUGAGGAUCACCCAUGUUG	–	–	15.7 nM	23.6 nM
ACACAUGAGGAUCACCCAUGUCCAAUAGAUACCAGUGAUACGGUGCACCCUUGGCAGCUGUUGCUGAGUGAUGGUUCCCUCGGAA	125 nM	164 nM	–	–
AUAACAUGAGGAUCACCCAUGUAGAGUGAUACCAGACUACGUAAUGUCCCUUGGCAGCACAAGUAAAGUUACGAAUAAUGAUAGA	179 nM	50.8 nM	–	–
AUGUCGUUGAAUACAGCGGCAUGGAGUGAUACCAGAAUGAUCAAAUUCCCUUGGCAGCAUCACAUGAGGAUCACCCAUGUUCGAU	29.1 nM	34.3 nM	–	–
AUCUCGUUCAAUAUACCGCCUUGACUAGAUACCAGCAUGGACCCAUGCCCUUGGCAGCUGGACAUGAGGAUCACCCAUGUUUCAG	12.4 nM	14.6 nM	–	–
AAAUAGGUAGGAGAUACCAGAUACGUUAACAUGAGGAUCACCCAUGUGUAUGCACUUAGUGUCCCUUGGCAGCUCGAGGAUCUGG	30.7 nM	35.3 nM	–	–
AGCCCUGUGCUAGAUACCAGCUACAUGAGGAUCACCCAUGUGCGUCAGAAAUGACUGUGUAGCCCUUGGCAGCUAAAUGCAUGUA	–	–	11.8 nM	28 nM
UCGUGUAUAUCGGAUACCAGUGAAAUCGAUACAUGAGGAUCACCCAUGUGAGAGGAUGUACACCCUUGGCAGCUGUAUAUAUCUA	32.8 nM	14.7 nM	–	–
AACAUGAGGAUCACCCAUGUUUUAUGGGAUACCAGAGACGAAAGUCUCCCUUGGCAGCCCAAGCUGCUCCAUACGAAAGUAUGGU	14.3 nM	14 nM	–	–
ACUAGUUGUGCAGAUACCAGACAUGAGGAUCACCCAUGUUUGGGAUCUAAUGAUCAUCUUGUCCCUUGGCAGCUGUACAUCUAGA	–	–	78.5 nM	33.9 nM
ACAUCCAGAUUAAUCGUGGGCAUACUCGAUACCAGUAUUUUAAUCUACCCUUGGCAGCGACAUGAGGAUCACCCAUGUGCGAUGA	–	–	12.8 nM	21.1 nM
AUAACAUGAGGAUCACCCAUGUAAGCAGAUACCAGCUAGGAAACUAGCCCUUGGCAGCUGCAAUCAUGGGUGUGGUAUCUGCUAA	–	–	28.2 nM	39.7 nM
UGUACAUGAGGAUCACCCAUGUUACGCGAUACCAGACAUGAGAGUGUCCCUUGGCAGCGUGGAGCUGAUACGGCGGGAAGCCGGA	43.7 nM	39.5 nM	–	–
AGCGACAUGCGUGAUACCAGCUACAUGAGGAUCACCCAUGUAAGUAGGAAACUACUGUGUAGCCCUUGGCAGCACAAUGCAUGUC	–	–	19.8 nM	43.5 nM
UGACGAUACCUGGAUACCAGCGACAUGAGGAUCACCCAUGUAUGAGGAUCAGCCAUGUUAUGCCCUUGGCAGCCACGAAGGUCUU	–	–	33 nM	224 nM
GGUAUUGGAACAGAUACCAGUAUCUGUUGAUCCUACAUGAGGAUCACCCAUGUUAGAAAGUACCCUUGGCAGCUGUAAUAAUGCC	–	–	48.1 nM	81.6 nM
AGCAUGUUAUCAGAUACCAGACAUCUUUUAAUACAUAUUACAUGAGGAUCACCCAUGUUGGUCCCUUGGCAGCUGAAAUAUUUCA	256 nM	80.5 nM	–	–
